Reference: publication PMC9958447 (Heliyon, 2023)
Entries after “also recorded” stand apart in the source; their conditions may differ.

Key:
[1] = system: PTZ-induced larvae of zebrafish; assay: Behavioural assessment in PTZ-induced epilepsy zebrafish larvae; assay type: in vivo, zebrafish (Danio rerio)
[2] = system: zc4h2 KO zebrafish larvae; assay: Heartbeat / cardiotoxicity in zc4h2 KO zebrafish larvae; assay type: in vivo, zebrafish (Danio rerio); details: for cardiotoxicity: zebrafish larvae, judged from heartbeat
[3] = system: wild-type (WT) zebrafish embryos; assay: Toxicity profiling of embryo zebrafish; assay type: in vivo, zebrafish (Danio rerio)
Summary of the method: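 Wild-type embryos were exposed from 5 hpf to the test compound at 0, 4.29, 8.58, 12.86, 17.15 and 21.44 μM, serially diluted from a 1 mM DMSO stock. Triplicates had 10 embryos each (n = 30). Mortality was scored daily, with LC50 at 72 hpf. Spontaneous coils were counted for 1 min at 24 hpf after 5 min habituation. Percent hatched was scored at 72 hpf. Data are mean ± SEM, analysed by one-way ANOVA with Tukey.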

[4] = cited from earlier work
[5] = system: zebrafish larvae; details: cited from earlier work
[6] = 2.5 mM PTZ, 5 dpf larvae, 8.58 μM compound 8 or 100 μM VPA, 1 h
[7] = 2.5 mM PTZ, 5 dpf larvae, 8.58 μM compound 8 or 100 μM VPA, 1 h, vs PTZ group
[8] = 2.5 mM PTZ alone vs control, 5 dpf larvae

## CCCC(CCC)C(=O)O [VPA, sodium valproate]
[1]; [6]
  distance spent in the inner area (thigmotaxis): significantly increased
  total duration of freezing: without significant changes
[1]; [7]
  average velocity (average speed travelled): significant decrease
  distance travelled (total and average): significant decrease
  number of freezing count: significantly reduced
  total velocity (total speed travelled): significant decrease

## O=C(/C=C/c1cc(F)cc(F)c1)c1ccc[nH]1 [Compound 8, (E)-3-(3,5-difluorophenyl)-1-(1H-pyrrol-2-yl)prop-2-en-1-one]
[2]; 5 dpf larvae, 2 h incubation, vs control groups
  heartbeat (heartbeats/min): no significant difference
[2]
  cardiotoxicity: no cardiotoxic effects
[2]; listed as compound 8
  cardiotoxicity: no cardiotoxic effect; also recorded: no potential cardiotoxicity
[1]; [6]
  distance spent in the inner area (thigmotaxis): significantly increased
  total duration of freezing: increased
[1]; [7]
  average velocity (average speed travelled): significant decrease
  number of freezing count: significant reduction
  total velocity (total speed travelled): significant decrease
[1]; PTZ-induced larvae
  convulsive behaviour: effective in reducing
[3]; 21.44 μM, 24 hpf
  mortality at the beginning of the observation period: lethal
[3]; >12.86 μM, 24 hpf
  spontaneous tail coiling (STC): no tail movement
[3]; chosen from all toxicological parameters
  optimal safe concentration: 8.58 µM
[3]; exposure of 12.86 μM or more, 24–72 hpf
  cumulative mortality rate: > 80%
[3]; exposure up to 8.58 μM
  mortality compared to the control group: no significant difference
[3]; from 8.58 μM, 24 hpf
  spontaneous tail coiling (STC) compared to control: significant decrease
[3]; from 12.86 μM, 72 hpf
  hatching rate: decreased significantly

## O=c1onc(-c2cccs2)n1Cc1ccc(F)cc1Cl [GM90432, 4-(2-chloro-4-fluorobenzyl)-3-(2-thienyl)-1,2,4-oxadiazol-5(4H)-one]
[4]
  blood-brain barrier passage: effectively cross the blood-brain barrier

## C1CCc2nnnn2CC1 [PTZ, pentylenetetrazol]
[1]; [8]
  distance and speed of zebrafish: significantly increased
  total number of freezes: significantly increased

## CN1C(=O)CN=C(c2ccccc2)c2cc(Cl)ccc21 [diazepam]
[5]
  percentage of distance spent in the inner area: significantly increased
